Assay results from ChEMBL document CHEMBL1122415, “Folate antagonists. 20. Synthesis and antitumor and antimalarial properties of trimetrexate and related 6-[(phenylamino)methyl]-2,4-quinazolinediamines” (1983).
“And” between values parts separate entries of the source, which are not always exact repeats. Identical values can stand only once.

Columns and labels:
Plasmodium berghei [1] = assay: Antimalarial effect against trophozoite-induced Plasmodium berghei in mice (Mus musculus) after subcutaneous dose of 160 mg/kg; assay type: functional
L1210 = assay: Molar concentration required to reduce the number of L1210 cells by 50% after incubation for 2 days; assay type: functional, Mus musculus; settings: read-out: ID50 (the source's name)
How it was run: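 L1210 leukemia cells in tissue culture exposed to drug for 2 days. ID50 is the molar concentration that reduces L1210 cell number by 50%. Mithramycin is the reference drug.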

Mus musculus [2] = assay: Antimalarial effect against trophozoite-induced Plasmodium berghei in mice (Mus musculus) after subcutaneous administration dose of 640 mg/kg; assay type: functional
Plasmodium berghei [3] = assay: Antimalarial effect against trophozoite-induced Plasmodium berghei in mice (Mus musculus) at 20 mg/kg subcutaneous dose; assay type: functional
Plasmodium berghei [4] = assay: Antimalarial effect against trophozoite-induced Plasmodium berghei in mice (Mus musculus) at 40 mg/kg subcutaneous dose; assay type: functional
Plasmodium berghei [5] = assay: Antimalarial effect against trophozoite-induced Plasmodium berghei in mice (Mus musculus) at 320 mg/kg subcutaneous dose; assay type: functional
Mus musculus [6] = assay: Antimalarial effect against trophozoite-induced Plasmodium berghei in mice (Mus musculus) after subcutaneous administration dose of 2.5 mg/kg; assay type: functional
Mus musculus [7] = species on record: Mus musculus; assay: Daily dose required for 90% parasitaemia in trophozoite induced Plasmodium berghei in 21 mice; assay type: functional
How it was run: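 Oral suppressive test in mice against a normal drug-sensitive P. berghei strain. Drug given continuously in the diet for six consecutive days, with doses as free base equivalent. SD90 is the daily dose (mg/kg) giving 90% suppression of parasitemia versus control mice, estimated graphically on semilog paper.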

Plasmodium berghei [8] = assay: Antimalarial effect against trophozoite-induced Plasmodium berghei in mice (Mus musculus) after subcutaneous dose of 10 mg/kg; assay type: functional
Plasmodium berghei [9] = assay: Antimalarial effect against trophozoite-induced Plasmodium berghei in mice (Mus musculus) at 5 mg/kg subcutaneous dose; assay type: functional
Mus musculus [10] = assay: (§1) Antimalarial effect against trophozoite-induced Plasmodium berghei in mice (Mus musculus) after subcutaneous administration dose of 20 mg/kg; assay type: functional
Mus musculus [11] = assay: Antimalarial effect against trophozoite-induced Plasmodium berghei in mice (Mus musculus) after subcutaneous administration dose of 10 mg/kg; assay type: functional; settings: 10 mg/kg
Mus musculus [12] = assay: as §1; assay type: functional; remark: listed apart in the source
Plasmodium berghei [13] = assay: Change in mean survival time of Trophozoite-induced Plasmodium berghei infected mice (Mus musculus) after 160 mg/kg subcutaneous dose; 60 days survival; assay type: functional
Plasmodium berghei [14] = assay: Antimalarial effect against trophozoite-induced Plasmodium berghei in mice (Mus musculus) at 80 mg/kg subcutaneous dose; assay type: functional
Mus musculus [15] = assay: Antimalarial effect against trophozoite-induced Plasmodium berghei in mice (Mus musculus) after subcutaneous administration dose of 1.25 mg/kg; assay type: functional
Mus musculus [16] = assay: Antimalarial effect against trophozoite-induced Plasmodium berghei in mice (Mus musculus) after subcutaneous administration dose of 320 mg/kg; 3 survived after 60 days of postinfection; assay type: functional
Mus musculus [17] = assay: Antimalarial effect against trophozoite-induced Plasmodium berghei in mice (Mus musculus) after subcutaneous administration dose of 20 mg/kg; 2 survived after 60 days of postinfection; assay type: functional
Mus musculus [18] = assay: Antimalarial effect against trophozoite-induced Plasmodium berghei in mice (Mus musculus) after subcutaneous administration dose of 160 mg/kg; 3 survived after 60 days of postinfection; assay type: functional
Mus musculus [19] = assay: Antimalarial effect against trophozoite-induced Plasmodium berghei in mice (Mus musculus) after subcutaneous administration dose of 80 mg/kg; 1 survived after 60 days of postinfection; assay type: functional
Mus musculus [20] = assay: Antimalarial effect against trophozoite-induced Plasmodium berghei in mice (Mus musculus) after subcutaneous administration dose of 320 mg/kg; 1 survived after 60 days of post infection
Mus musculus [21] = assay: Antimalarial effect against trophozoite-induced Plasmodium berghei in mice (Mus musculus) after subcutaneous administration dose of 40 mg/kg; 2 survived after 60 days of postinfection; assay type: functional
Mus musculus [22] = assay: Antimalarial effect against trophozoite-induced Plasmodium berghei in mice (Mus musculus) after subcutaneous administration dose of 40 mg/kg; 3 survived after 60 days of post infection; assay type: functional
Mus musculus [23] = assay: Antimalarial effect against trophozoite-induced Plasmodium berghei in mice (Mus musculus) after subcutaneous administration dose of 80 mg/kg; 1 survived after 60 days; assay type: functional
Mus musculus [24] = assay: Antimalarial effect against trophozoite-induced Plasmodium berghei in mice (Mus musculus) after subcutaneous administration dose of 160 mg/kg; 4 survived after 60 days; assay type: functional
Mus musculus [25] = assay: Antimalarial effect against trophozoite-induced Plasmodium berghei in mice (Mus musculus) after subcutaneous after 60 days; assay type: functional
Mus musculus [26] = assay: Antimalarial effect against trophozoite-induced Plasmodium berghei in mice (Mus musculus) after subcutaneous administration dose of 40 mg/kg; 1 survival after 60 days; assay type: functional
Mus musculus [27] = assay: Antimalarial effect against trophozoite-induced Plasmodium berghei in mice (Mus musculus) after subcutaneous administration dose of 40 mg/kg; 1 survived after 60 days of postinfection; assay type: functional

SMILES	IC50 (L1210; Mus musculus, L1210, 48 h)	IC50 (L1210)	Delta MST (Plasmodium berghei [3]; 20 mg/kg)	Delta MST (Plasmodium berghei [4]; 40 mg/kg)	SD90 (Mus musculus [7])	Delta MST (Plasmodium berghei [9])	Delta MST (Plasmodium berghei [3])	Delta MST (Plasmodium berghei [8])	also measured
Nc1nc(N)c2cc(CN(C=O)c3ccc4cc(Cl)ccc4c3)ccc2n1	250 nM	150 nM	0.5 days and 0.3 days	1.5 days and 0.5 days					Delta MST (Plasmodium berghei [1]; 160 mg/kg): 10.9 days and 4.1 days; Delta MST (Mus musculus [2]): 16.9 days; Delta MST (Plasmodium berghei [5]; 320 mg/kg): 13.9 days and 13.7 days and 10.7 days
CC(=O)O.Cc1c(CNc2ccc(Cl)cc2)ccc2nc(N)nc(N)c12	1.9 nM				0.088 mg/kg/day	8.7 days	20.9 days		Delta MST (Mus musculus [6]): 0.7 days; Delta MST (Plasmodium berghei [8]; 10 mg/kg): 19.8 days and 25.9 days and 8.8 days
CC(=O)O.Nc1nc(N)c2c(Cl)c(CNc3ccc(Cl)cc3)ccc2n1.O									Delta MST (Mus musculus [6]): 2.7 days; Delta MST (Mus musculus [10]): 16.9 days; Delta MST (Mus musculus [11]): 6.9 days and 6.1 days; Delta MST (Mus musculus [12]): 16.9 days and 17.4 days
CC(=O)O.COc1cc(NCc2ccc3nc(N)nc(N)c3c2)cc(OC)c1OC.O	57 nM	87 nM		0.7 days and 0.3 days	62 mg/kg/day		0.7 days	0.3 days	Delta MST (Plasmodium berghei [1]; 160 mg/kg): 4.9 days and 4.5 days; Delta MST (Plasmodium berghei [5]): 7.9 days
CC(=O)O.Nc1nc(N)c2cc(CNc3ccc(Cl)c(C(F)(F)F)c3)ccc2n1.O.O				10.5 days and 4.9 days			5.1 days		Delta MST (Plasmodium berghei [13]): 23.9 days; Delta MST (Plasmodium berghei [8]; 10 mg/kg): 4.9 days and 2.7 days; Delta MST (Plasmodium berghei [14]; 80 mg/kg): 27.2 days and 10.3 days; Delta MST (Plasmodium berghei [5]): 29.9 days
CC(=O)O.Cc1c(CNc2cccc(Br)c2)ccc2nc(N)nc(N)c12.O	4.4 nM	3.7 nM	12.6 days and 11.2 days and 7.7 days	9.3 days and 11.2 days	0.2 mg/kg/day	7.7 days			Delta MST (Mus musculus [15]): 0.5 days; Delta MST (Plasmodium berghei [14]; 80 mg/kg): 21.8 days and 9.2 days
CC(=O)O.Nc1nc(N)c2cc(CNc3cccc(Br)c3)ccc2n1	86 nM	71 nM	1.5 days and 1.8 days		9 mg/kg/day			0.4 days	Delta MST (Plasmodium berghei [1]): 9.2 days; Delta MST (Plasmodium berghei [4]): 3.1 days; Delta MST (Plasmodium berghei [14]; 80 mg/kg): 8.8 days and 10.2 days and 3.6 days; Delta MST (Mus musculus [16]): 9.2 days; Delta MST (Plasmodium berghei [5]; 320 mg/kg): 9.2 days and 9.8 days
CC(=O)O.Nc1nc(N)c2cc(CNc3ccc(Cl)cc3)ccc2n1.O.O	27 nM	35 nM			1.9 mg/kg/day		5.1 days		Delta MST (Plasmodium berghei [1]): 9.9 days; Delta MST (Plasmodium berghei [4]): 6.9 days; Delta MST (Plasmodium berghei [14]; 80 mg/kg): 6.9 days and 5.1 days
CC(=O)O.Cc1c(CNc2ccc(Cl)c(Cl)c2)ccc2nc(N)nc(N)c12	8.4 nM	4.3 nM			0.33 mg/kg/day	8.6 days	15.9 days		Delta MST (Mus musculus [6]; 2.5 mg/kg): 7.2 days and 4 days; Delta MST (Mus musculus [17]): 15.8 days; Delta MST (Plasmodium berghei [4]): 29.8 days
CC(=O)O.Nc1nc(N)c2cc(CNc3cccc(Cl)c3)ccc2n1.O.O	46 nM	70 nM	0.7 days and 0.5 days		8.5 mg/kg/day			0.3 days	Delta MST (Mus musculus [2]): 9.9 days; Delta MST (Plasmodium berghei [4]): 1.7 days; Delta MST (Plasmodium berghei [14]): 3.3 days; Delta MST (Plasmodium berghei [5]; 320 mg/kg): 20.6 days and 16.4 days and 8.7 days
CC(=O)O.Nc1nc(N)c2cc(CNc3ccc(Cl)c(Cl)c3)ccc2n1.O.O		18 nM and 23 nM and 67 nM		11.2 days and 5.8 days	0.92 mg/kg/day		5.8 days	1.8 days	Delta MST (Mus musculus [6]; 2.5 mg/kg): 0.4 days and 0.2 days; Delta MST (Plasmodium berghei [1]; 160 mg/kg): 18.8 days and 19.8 days; Delta MST (Mus musculus [18]; 160 mg/kg): 11.8 days and 12.1 days; Delta MST (Mus musculus [19]): 11.8 days
CC(=O)O.Nc1nc(N)c2c(Cl)c(CNc3ccc(Cl)c(Cl)c3)ccc2n1.O						4.3 days			Delta MST (Mus musculus [15]): 2.9 days
CC(=O)O.Nc1nc(N)c2cc(CN(N=O)c3ccc(Cl)c4ccccc34)ccc2n1	130 nM	170 nM	0.7 days and 0.5 days	2.9 days and 2.7 days				0.3 days	Delta MST (Plasmodium berghei [1]; 160 mg/kg): 12.9 days and 13.1 days; Delta MST (Plasmodium berghei [14]; 80 mg/kg): 5.7 days and 5.9 days; Delta MST (Plasmodium berghei [5]; 320 mg/kg): 14.7 days and 14.9 days
CC(=O)O.Nc1nc(N)c2cc(CNc3ccc(Cl)c4ccccc34)ccc2n1.O	22 nM	13 nM				9.9 days			Delta MST (Mus musculus [6]): 5.5 days; Delta MST (Mus musculus [15]): 1.7 days; Delta MST (Plasmodium berghei [8]; 10 mg/kg): 10.3 days and 10.5 days and 10.7 days; Delta MST (Mus musculus [17]; 20 mg/kg): 11.9 days and 12.6 days and 12.9 days
CC(=O)O.Nc1nc(N)c2cc(CNc3ccccc3Cl)ccc2n1.O	93 nM	68 nM		3.1 days and 1.3 days	8 mg/kg/day	0.7 days		0.7 days	Delta MST (Mus musculus [20]): 7.9 days; Delta MST (Plasmodium berghei [14]): 7.7 days; Delta MST (Mus musculus [16]): 8.4 days; Delta MST (Plasmodium berghei [5]; 320 mg/kg): 9.9 days and 8.4 days
CC(=O)O.Nc1nc(N)c2cc(CNc3ccc4cc(Cl)ccc4c3)ccc2n1.O.O	140 nM	260 nM	8.3 days and 8.5 days					3.3 days	Delta MST (Mus musculus [21]): 20.6 days and 20.7 days
Nc1nc(N)c2cc(NCc3ccc(Cl)c(Cl)c3)ccc2n1				7.1 days and 2.7 days	8.5 mg/kg/day				Delta MST (Plasmodium berghei [1]): 9.9 days; Delta MST (Plasmodium berghei [14]; 80 mg/kg): 13.1 days and 7.3 days; Delta MST (Mus musculus [18]): 9.9 days
Nc1nc(N)c2c(Cl)c(CN(C=O)c3ccc(Cl)c(Cl)c3)ccc2n1			21.9 days and 21.6 days					7.9 days	Delta MST (Mus musculus [6]; 2.5 mg/kg): 4.1 days and 3.1 days; Delta MST (Plasmodium berghei [4]): 21.9 days; Delta MST (Plasmodium berghei [14]): 24.4 days; Delta MST (Mus musculus [22]): 23.9 days
Nc1nc(N)c2cc(CN(N=O)c3ccc(Cl)c(C(F)(F)F)c3)ccc2n1			5.1 days and 5.3 days	10.9 days and 11.1 days				1.3 days	Delta MST (Mus musculus [19]; 80 mg/kg): 14.9 days and 15.2 days
Nc1nc(N)c2cc(CN(C=O)c3ccc(Cl)c(C(F)(F)F)c3)ccc2n1				1.5 days and 1.7 days			0.3 days	0.3 days	Delta MST (Plasmodium berghei [1]; 160 mg/kg): 7.5 days and 6.3 days; Delta MST (Mus musculus [2]): 9.9 days; Delta MST (Plasmodium berghei [5]; 320 mg/kg): 12.5 days and 12.3 days
Nc1nc(N)c2cc(N(Cc3ccc(Cl)c(Cl)c3)N=O)ccc2n1						2.9 days			Delta MST (Plasmodium berghei [8]; 10 mg/kg): 7.5 days and 9.9 days; Delta MST (Mus musculus [17]): 20.9 days
CC(=O)N(Cc1ccc2nc(N)nc(N)c2c1)c1ccc(Cl)c(Cl)c1	300 nM	190 nM			>15.1 mg/kg/day		1.3 days	0.9 days	Delta MST (Plasmodium berghei [4]): 3.7 days; Delta MST (Plasmodium berghei [14]; 80 mg/kg): 8.3 days and 3.7 days and 4.1 days
Nc1nc(N)c2c(Cl)c(CN(N=O)c3ccc(Cl)c(Cl)c3)ccc2n1			6.1 days and 6.3 days					3.5 days	Delta MST (Mus musculus [23]): 13.4 days; Delta MST (Mus musculus [24]): 21.9 days; Delta MST (Plasmodium berghei [4]): 8.1 days
CC1(C)N=C(N)N=C(N)N1c1ccc(Cl)cc1.Cl [CHLORCYCLOGUANIL HYDROCHLORIDE]							7.9 days	4.9 days	Delta MST (Mus musculus [25]): 21.6 days; Delta MST (Mus musculus [26]): 13.4 days
CCc1nc(N)nc(N)c1-c1ccc(Cl)cc1 [PYRIMETHAMINE]						3.1 days		5.3 days	Delta MST (Mus musculus [6]): 4.7 days; Delta MST (Mus musculus [27]): 7.7 days and 6.1 days
